In ChEMBL document CHEMBL1154373, “Laetirobin from the parasitic growth of Laetiporus sulphureus on Robinia pseudoacacia” (J Nat Prod, 2009):
Active and inactive are the calls of the source. The rule behind the calls is not given here.

Legend:
[1] = system: HeLa; assay: Inhibition of mitosis in human HeLa cells assessed as actin hyperfilamentation at 1 nM by FITC-phalloidin staining; format: functional, cell-based
Procedure, shortened: (§1)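 Cells treated with 1 nM compound before entry into mitosis, then fixed with formalin. Stained for microtubules with BODIPY-FL paclitaxel, actin with FITC-phalloidin, and DNA. Analysed by confocal microscopy for actin filamentation, microtubule structure and daughter-cell separation.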

[2] = system: HeLa; assay: Cytostatic activity against human HeLa cells; format: functional, cell-based
[3] = system: HCT-116; assay: Cytostatic activity against human HCT116 cells; format: functional, cell-based
[4] = system: N2a; assay: Cytostatic activity against mouse Neuro2a cells; format: functional, cell-based
[5] = Drug localization in nuclear envelope of mouse Neuro2A cells at 1 nM after 1 hr by fluorescence microscopy; format: ADME, cell-based; settings: 0.001 µM
[6] = Drug localization in large vesicles of mouse Neuro2A cells at 1 nM after 1 hr by fluorescence microscopy; format: ADME, cell-based; settings: 0.001 µM
[7] = Drug localization in nuclear envelope of human HCT116 cells at 1 nM after 1 hr by confocal microscopy; format: ADME, cell-based; settings: hct-116, 1 h, 0.001 µM
[8] = Drug localization in large vesicles of human HCT116 cells at 1 nM after 1 hr by confocal microscopy; format: ADME, cell-based; settings: hct-116, 1 h, 0.001 µM
[9] = system: N2a; assay: Inhibition of mitosis in mouse Neuro2a cells assessed as chromatin compactness at 1 nM after 6 to 12 hrs by time-lapse microscopy; format: functional, cell-based
Procedure, shortened: (§2)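 Cells treated with 1 nM compound and followed by time-lapse microscopy imaging the compound's native fluorescence. Bleb formation and chromatin compaction scored at 6 h and 12 h after treatment.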

[10] = system: N2a; assay: Inhibition of mitosis in mouse Neuro2a cells assessed as bleb formation at 1 nM after 6 to 12 hrs by time-lapse microscopy; format: functional, cell-based; procedure, shortened: as §2
[11] = system: HCT-116; assay: Inhibition of mitosis in human HCT116 cells assessed as bleb formation at 1 nM after 6 to 12 hrs by time-lapse microscopy; format: functional, cell-based; procedure, shortened: as §2
[12] = system: HCT-116; assay: Inhibition of mitosis in human HCT116 cells assessed as chromatin compactness at 1 nM after 6 to 12 hrs by time-lapse microscopy; format: functional, cell-based; procedure, shortened: as §2
[13] = system: HCT-116; assay: Inhibition of mitosis in human HCT116 cells assessed as membrane scarring between daughter cells at 1 nM by confocal microscopy; format: functional, cell-based; procedure, shortened: as §1
[14] = system: HCT-116; assay: Inhibition of mitosis in human HCT116 cells assessed as hyperfilamentation of actin at 1 nM by FITC-phalloidin staining; format: functional, cell-based; procedure, shortened: as §1
[15] = system: HCT-116; assay: Inhibition of mitosis in human HCT116 cells assessed as microtubule disassociation at 1 nM by BODIPY-FL paclitaxel staining; format: functional, cell-based; procedure, shortened: as §1
[16] = system: HeLa; assay: Inhibition of mitosis in human HeLa cells assessed as microtubule disassociation at 1 nM by BODIPY-FL paclitaxel staining; format: functional, cell-based; procedure, shortened: as §1
[17] = system: HeLa; assay: Inhibition of mitosis in human HeLa cells assessed as membrane scarring between daughter cells at 1 nM by confocal microscopy; format: functional, cell-based; procedure, shortened: as §1
[18] = system: N2a; assay: Inhibition of mitosis in mouse Neuro2a cells assessed as actin hyperfilamentation at 1 nM by FITC-phalloidin staining; format: functional, cell-based; procedure, shortened: as §1
[19] = system: N2a; assay: Inhibition of mitosis in mouse Neuro2a cells assessed as microtubule disassociation at 1 nM by BODIPY-FL paclitaxel staining; format: functional, cell-based; procedure, shortened: as §1
[20] = system: N2a; assay: Inhibition of mitosis in mouse Neuro2a cells assessed as membrane scarring between daughter cells at 1 nM by confocal microscopy; format: functional, cell-based; procedure, shortened: as §1
[21] = system: HeLa; assay: Inhibition of mitosis in human HeLa cells assessed as chromatin compactness at 1 nM after 6 to 12 hrs by time-lapse microscopy; format: functional, cell-based; procedure, shortened: as §2
[22] = system: HeLa; assay: Inhibition of mitosis in human HeLa cells assessed as bleb formation at 1 nM after 6 to 12 hrs by time-lapse microscopy; format: functional, cell-based; procedure, shortened: as §2
[23] = Drug localization in lysosome of human HCT116 cells at 1 nM assessed as increase of fluorescence with acidity after 1 hr by spectrophotometric analysis; format: ADME, cell-based; settings: hct-116, 1 h, 0.001 µM

## CC(=O)c1cc2c(cc1O)OC1=C(c3cc4cc(C(C)=O)c(O)cc4o3)CCC(c3cc4cc(C(C)=O)c(O)cc4o3)(c3cc4cc(C(C)=O)c(O)cc4o3)C12 (racemic)
[1]
  Activity: Active
[2]
  IC50: 0.12 nM
[3]
  IC50: 0.54 nM
[4]
  IC50: 0.092 nM
[5]
  Activity: Active
[6]
  Activity: Active
[7]
  Activity: Active
[8]
  Activity: Active
[9]
  Activity: Active
[10]
  Activity: Active
[11]
  Activity: Active
[12]
  Activity: Active
[13]
  Activity: Active
[14]
  Activity: Active
[15]
  Activity: Active
[16]
  Activity: Active
[17]
  Activity: Active
[18]
  Activity: Active
[19]
  Activity: Active
[20]
  Activity: Active
[21]
  Activity: Active
[22]
  Activity: Active
[23]
  Activity: Active
